Experimental data taken from ChEMBL document CHEMBL4513216, “Probing the Open Global Health Chemical Diversity Library for Multistage-Active Starting Points for Next-Generation Antimalarials” (ACS Infect Dis, 2020).

Assay: Toxicity liver stage against HepG2, at 10uM
Format: cell-based
Design: test concentration 10 uM, cell line HepG2-A16-CD81EGFP
Conditions: human, HepG2-A16-CD81EGFP cells; read-out: INHIBITION
Outline: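 Uninfected HepG2-A16-CD81EGFP cells, 3 × 10^3 per well, 1536-well, plated on prespotted compound at 10 μM final, parasite-free screening media added to match infected plates; puromycin 10 μM positive, DMSO 0.5% negative; run in parallel with 48 h PbLuc assay at 37 °C, 5% CO2; viability by CellTiter-Glo luminescence, normalized to controls.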

Question: With `CC(Cn1cccn1)NC(=O)NCc1cccs1` (centres undefined) as the compound, how does the cytotoxicity at 10 µM read?
Answer: Its cytotoxicity at 10 µM is -0.12%.

Question: Which cytotoxicity at 10 µM does the source give for `COc1ccccc1OCC(=O)N1C[C@@H]2CN(C)CCO[C@@H]2C1` here?
Answer: The cytotoxicity at 10 µM was -2.94%.

Question: Which cytotoxicity at 10 µM does the source give for `CCS(=O)(=O)N1C[C@@H](OCc2cccnc2)[C@H]2OCCC[C@H]21` here?
Answer: Its cytotoxicity at 10 µM is 3.6%.

Question: With `COc1ccc(CN2C[C@H](N3CCCC3=O)[C@@H]3OCCC[C@@H]32)cc1` as the compound, how does the cytotoxicity at 10 µM read?
Answer: The cytotoxicity at 10 µM was 9.51%.

Question: With `CN(Cc1cccs1)C(=O)c1ccc(=O)n(C)c1` as the compound, how does the cytotoxicity at 10 µM read?
Answer: Its cytotoxicity at 10 µM is -13.2%.

Question: Which cytotoxicity at 10 µM does the source give for `Cn1cc(C(C)(O)CNC(=O)c2cc(Br)cn2C)cn1` (centres undefined) here?
Answer: The cytotoxicity at 10 µM was -51.1%.

Question: Which cytotoxicity at 10 µM does the source give for `Cc1ccc(-c2ccc(=O)n(CC(=O)Nc3nccs3)n2)cc1` here?
Answer: Its cytotoxicity at 10 µM is -10.2%.

Question: With `CCn1cc2c(n1)C(COC)CN(Cc1ccccn1)C2` (centres undefined) as the compound, how does the cytotoxicity at 10 µM read?
Answer: Its cytotoxicity at 10 µM is -3.73%.

Question: Which cytotoxicity at 10 µM does the source give for `COCCN1CCC12CCN(c1ncccn1)C2` (centres undefined) here?
Answer: Its cytotoxicity at 10 µM is 9.76%.

Question: For `Cn1ncc2c(=O)[nH]c(CN3CCCC3Cc3ccc(F)cc3)nc21` (centres undefined), which cytotoxicity at 10 µM is on record?
Answer: The cytotoxicity at 10 µM was 0.301%.

Question: For `O=C([C@H]1COC[C@H]2CN(C3CCOCC3)C[C@H]21)N1CCCCO1`, which cytotoxicity at 10 µM is on record?
Answer: The cytotoxicity at 10 µM was 5.22%.

Question: Which cytotoxicity at 10 µM does the source give for `Cn1ncc2c(=O)[nH]c(CN3CCCc4cc(F)ccc43)nc21` here?
Answer: Its cytotoxicity at 10 µM is -8.23%.

Question: For `O=C(O)CNc1cc(-c2nccnc2N2CCCC2)c2cc[nH]c2n1`, which cytotoxicity at 10 µM is on record?
Answer: Its cytotoxicity at 10 µM is 4.9%.

Question: With `Cc1nn(COc2cccc(F)c2)c(C)c1NC(=O)C1CC1` as the compound, how does the cytotoxicity at 10 µM read?
Answer: Its cytotoxicity at 10 µM is 5.62%.

Question: For `Cn1cncc1CN1CCC(O)(Cn2nc(-c3cccs3)oc2=O)CC1`, which cytotoxicity at 10 µM is on record?
Answer: The cytotoxicity at 10 µM was -5.46%.

Question: With `O=C(Nc1ccc2ncsc2c1)N1CCCN([C@H]2COC[C@@H]2O)CC1` as the compound, how does the cytotoxicity at 10 µM read?
Answer: Its cytotoxicity at 10 µM is -53.6%.

Question: With `CCCC(C)(C)NC(=O)CCN1CCOC1=O` as the compound, how does the cytotoxicity at 10 µM read?
Answer: The cytotoxicity at 10 µM was -8.94%.

Question: Which cytotoxicity at 10 µM does the source give for `O=C(NCc1csc2ccccc12)NCC1(O)CCSC1` (centres undefined) here?
Answer: The cytotoxicity at 10 µM was 3.19%.

Question: Which cytotoxicity at 10 µM does the source give for `O=c1[nH]c2ncccc2n1C1CCNCC1` here?
Answer: Its cytotoxicity at 10 µM is 11.5%.

Question: With `CCc1ccc(NC(=O)N2C[C@@H]3C[C@H](C(=O)NC4CCC4)[C@H](C2)O3)cc1` as the compound, how does the cytotoxicity at 10 µM read?
Answer: The cytotoxicity at 10 µM was -2.25%.

Question: For `O=C(Nc1ccccc1)C1CCCN(c2cc(-n3cncn3)ncn2)C1` (centres undefined), which cytotoxicity at 10 µM is on record?
Answer: Its cytotoxicity at 10 µM is -2.1%.

Question: Which cytotoxicity at 10 µM does the source give for `Cc1nnsc1CN(C)C(=O)CN1CC2(CCNCC2)OC1=O` here?
Answer: Its cytotoxicity at 10 µM is 11.4%.

Question: Which cytotoxicity at 10 µM does the source give for `O=C(CC1CC1)N1CCn2cc(Cn3cncn3)nc2C1` here?
Answer: The cytotoxicity at 10 µM was -8.87%.

Question: Which cytotoxicity at 10 µM does the source give for `CCSc1cncc(NCc2ccc(N3CCNC(=O)C3)cc2)n1` here?
Answer: The cytotoxicity at 10 µM was 15.7%.

Question: Which cytotoxicity at 10 µM does the source give for `Cc1cccc(-c2[nH]ncc2CNCC2CCN(CC(C)O)CC2)c1` (centres undefined) here?
Answer: Its cytotoxicity at 10 µM is -10.1%.

Question: For `CS(=O)(=O)NCCC(=O)N1CCC(Cc2ccc(CO)cc2)C1` (centres undefined), which cytotoxicity at 10 µM is on record?
Answer: Its cytotoxicity at 10 µM is -5.77%.

Question: Which cytotoxicity at 10 µM does the source give for `CC(Oc1ccc(F)cc1)C(=O)N(CC(N)=O)C1CCCC1` (centres undefined) here?
Answer: Its cytotoxicity at 10 µM is 0.217%.

Question: For `CC(c1cccc(-c2ncc(C#N)c(N)n2)c1)N(C)C` (centres undefined), which cytotoxicity at 10 µM is on record?
Answer: The cytotoxicity at 10 µM was -7.3%.

Question: Which cytotoxicity at 10 µM does the source give for `COc1ccc(C(=O)N(c2ccc(OC)c(F)c2)C(C)C)cn1` here?
Answer: Its cytotoxicity at 10 µM is -1.94%.

Question: With `Cc1cc(-c2cnc(NC3CCCC3)nc2-c2ccoc2C)on1` as the compound, how does the cytotoxicity at 10 µM read?
Answer: Its cytotoxicity at 10 µM is 45.7%.

Question: Which cytotoxicity at 10 µM does the source give for `CCCC1CCCN(C(=O)Nc2ccnc(C(=O)N(C)C)c2)CC1` (centres undefined) here?
Answer: The cytotoxicity at 10 µM was 9.58%.

Question: Which cytotoxicity at 10 µM does the source give for `O=C(C1CC(=O)N(c2n[nH]c3cc(Br)ccc23)C1)N1CCSCC1` (centres undefined) here?
Answer: The cytotoxicity at 10 µM was -1.91%.

Question: With `CCCC(NC(=O)c1ccccn1)c1nnc2ccccn12` (centres undefined) as the compound, how does the cytotoxicity at 10 µM read?
Answer: The cytotoxicity at 10 µM was -6.54%.

Question: Which cytotoxicity at 10 µM does the source give for `N#Cc1cn(C2CC2)c(=O)n(CC(O)c2ccc(OC(F)F)cc2)c1=O` (centres undefined) here?
Answer: Its cytotoxicity at 10 µM is -2.22%.

Question: With `CNC(=O)C1Cc2ccccc2CN1CCc1cccs1` (centres undefined) as the compound, how does the cytotoxicity at 10 µM read?
Answer: The cytotoxicity at 10 µM was -0.837%.

Question: Which cytotoxicity at 10 µM does the source give for `CN(C(=O)CNc1ccc(C#N)cc1)C1CCCCC1` here?
Answer: The cytotoxicity at 10 µM was 0.0479%.

Question: With `CO[C@@H]1CC[C@H]2[C@H]1OCCN2CC1CCOCC1` as the compound, how does the cytotoxicity at 10 µM read?
Answer: The cytotoxicity at 10 µM was -20.3%.

Question: With `COc1cc(CN2CCCC(Nc3cccc(F)c3)C2)cc(OC)c1O` (centres undefined) as the compound, how does the cytotoxicity at 10 µM read?
Answer: The cytotoxicity at 10 µM was 1.66%.

Question: For `O=C(NCC1CC1)[C@H]1C[C@H]2CN(C(=O)NCC3CCCCC3)C[C@@H]1O2`, which cytotoxicity at 10 µM is on record?
Answer: The cytotoxicity at 10 µM was 3.79%.

Question: With `CCn1nc(-c2ccccc2F)ccc1=O` as the compound, how does the cytotoxicity at 10 µM read?
Answer: The cytotoxicity at 10 µM was 12.9%.

Question: With `COCC(=O)N1CCC(c2cc(C(F)(F)F)n3ccnc3n2)CC1` as the compound, how does the cytotoxicity at 10 µM read?
Answer: The cytotoxicity at 10 µM was 1.44%.

Question: For `CC(=O)N1CCC[C@H]1C(=O)N(C)CCCOc1ccccc1`, which cytotoxicity at 10 µM is on record?
Answer: The cytotoxicity at 10 µM was -1.18%.

Question: For `COC(=O)C1CCN(C(=O)c2nnc3ccc(C)cc3n2)CC1`, which cytotoxicity at 10 µM is on record?
Answer: The cytotoxicity at 10 µM was 11.7%.

Question: With `CCCNC(=O)N1CCN(Cc2cc(C)no2)CC1` as the compound, how does the cytotoxicity at 10 µM read?
Answer: The cytotoxicity at 10 µM was -1.18%.

Question: With `COc1cc(OC)c(C2CC(=O)Oc3cc(C)[nH]c(=O)c32)cc1OC` (centres undefined) as the compound, how does the cytotoxicity at 10 µM read?
Answer: The cytotoxicity at 10 µM was -4.81%.

Question: Which cytotoxicity at 10 µM does the source give for `Cc1ccc(S(=O)(=O)N2CCc3ccc(F)cc32)cc1C(=O)O` here?
Answer: Its cytotoxicity at 10 µM is -19.4%.

Question: For `CCn1nc(C)c2nc(C)nc(NCCc3ccccc3)c21`, which cytotoxicity at 10 µM is on record?
Answer: Its cytotoxicity at 10 µM is 25.2%.

Question: Which cytotoxicity at 10 µM does the source give for `O=C1COC2(CCN(Cc3nccs3)CC2)CN1c1ccccc1` here?
Answer: Its cytotoxicity at 10 µM is -114%.

Question: Which cytotoxicity at 10 µM does the source give for `CCNC(c1cccnc1)c1ccc(F)cc1F` (centres undefined) here?
Answer: The cytotoxicity at 10 µM was -2.34%.

Question: With `COc1cc(C)nc(N2CCN(C(=O)COC3CCCC3)CC2)n1` as the compound, how does the cytotoxicity at 10 µM read?
Answer: Its cytotoxicity at 10 µM is -3.78%.

Question: For `CCCn1ncc(C(=O)N2CCC(N3CCCCC3)CC2)c1C`, which cytotoxicity at 10 µM is on record?
Answer: The cytotoxicity at 10 µM was -143%.

Question: With `COc1ccc(-c2csc(-c3cccc(C(=O)O)c3)n2)cc1OC` as the compound, how does the cytotoxicity at 10 µM read?
Answer: Its cytotoxicity at 10 µM is 3.31%.

Question: For `CN1CCC(c2nc3ccc(-c4ccccc4)cn3n2)CC1`, which cytotoxicity at 10 µM is on record?
Answer: Its cytotoxicity at 10 µM is -5.29%.

Question: For `Cc1ccc(F)c(C(=O)N2CCN(S(C)(=O)=O)[C@@H](C)C2)c1`, which cytotoxicity at 10 µM is on record?
Answer: Its cytotoxicity at 10 µM is -10.3%.
